Bioassay records: PubChem BioAssay, The Scripps Research Institute Molecular Screening Center
Hits are enriched below; roughly 1.9% of the tested compounds scored in any of these assays.
CHRM5 antagonist = antagonists of human muscarinic M5 receptor (CHRM5); P08912; CHO-hM5 cells, Fluo-8 calcium fluorescence, ACh EC80; inhibition, % at 3 µM; 360,000 compounds, 0.59% hits; AID 624040;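 active = inhibition above a per-plate cutoff, the mean of that plate's test compounds plus 3 SD, cut at about 27% in these data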;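 also: 0% = acetylcholine EC80 with DMSO and 100% = DMSO without agonist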
M4 PAM = positive allosteric modulators of human muscarinic M4 receptor | P08173 | CHO-K1 hM4/Gqi5, Fluo-8 calcium fluorescence, ACh EC20; 0% = ACh EC20, 100% = maximal ACh | activation, % at 3 µM | 360,000 compounds, 0.4% hits;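 active = activation above its plate's cutoff, the mean activation of sample wells plus 3 SD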
Target sequence (P08173 whole entry, looked up): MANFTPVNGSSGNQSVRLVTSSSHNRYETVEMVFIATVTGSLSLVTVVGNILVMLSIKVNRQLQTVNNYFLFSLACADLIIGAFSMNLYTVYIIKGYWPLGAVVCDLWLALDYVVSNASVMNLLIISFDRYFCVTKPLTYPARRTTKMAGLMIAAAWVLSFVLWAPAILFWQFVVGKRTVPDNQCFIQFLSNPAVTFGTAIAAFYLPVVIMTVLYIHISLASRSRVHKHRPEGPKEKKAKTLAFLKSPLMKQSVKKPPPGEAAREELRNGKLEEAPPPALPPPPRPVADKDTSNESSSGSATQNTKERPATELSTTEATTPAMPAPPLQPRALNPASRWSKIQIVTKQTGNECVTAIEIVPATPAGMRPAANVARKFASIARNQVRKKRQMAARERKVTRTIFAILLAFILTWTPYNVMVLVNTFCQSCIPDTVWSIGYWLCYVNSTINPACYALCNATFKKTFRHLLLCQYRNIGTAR
CHRM4 antagonist = antagonists of human muscarinic M4 receptor (CHRM4) | AID 624125 | 360,000 compounds, 0.73% hits | inhibition, % at 3 µM | P08173 | CHO-hM4 cells, ACh EC80, Fluo-8 calcium fluorescence;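 active = inhibition above its plate's cutoff, the mean inhibition of sample wells plus 3 SD, cut at about 27% in these data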;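 also: 0% = acetylcholine EC80 with DMSO and 100% = DMSO without agonist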
CHRM5 PAM = potentiates acetylcholine response at human M5 receptor | 360,000 compounds, 0.3% hits | AID 624038 | activation, % at 3 µM | CHO-K1 hM5, Fluo-8 calcium, ACh EC20 PAM; 0% = ACh EC20, 100% = ACh EC100;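 active = activation above the run cutoff, the mean activation of all test compounds plus 3 SD, cut at about 18% in these data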
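Assay system – human M5 receptor in CHO-K1 cells · Read-out – % activation, ACh-normalized · Technique – Fluo-8 calcium fluorescence · Dosing – single-point, 3 µM nominal · Incubation – Fluo-8 loading 80 min at 37 °C plus 30 min room temperature · Repeats – singlicate, one well per test compound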
M4 ag = agonists of human muscarinic M4 receptor (CHRM4). P08173. CHO-K1 hM4/Gqi5, Fluo-8 calcium fluorescence; vehicle 0%, full acetylcholine response 100%. activation, % at 3 µM. 360,000 compounds, 0.14% hits. AID 624127;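 active = activation above the run mean over all test wells plus 3 SD, cut at about 32% in these data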;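 also: peak over basal fluorescence ratio per well then scaled between controls; 0% = DMSO wells and 100% = acetylcholine at EC100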
CHRM5 agonist = agonists of human muscarinic M5 receptor (CHRM5). P08912. CHO-K1 hM5 cells, Fluo-8 calcium fluorescence; 0% DMSO wells, 100% maximal acetylcholine response. activation, % at 3 µM. 360,000 compounds, 0.19% hits. AID 624037;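 active = activation above the run's mean over test compounds plus 3 SD, cut at about 23% in these data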;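 also: signal is peak over basal fluorescence ratio across the kinetic read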
* = called active by the depositor.

SMILES | CHRM5 antagonist | M4 PAM | CHRM4 antagonist | CHRM5 PAM | M4 ag | CHRM5 agonist
CN(C)C(=S)Oc1ccccc1C1(C)OCCO1 | 3 | 3 | -7 | -6 | 1 | 1
CC(CCc1ccc(O)cc1)N1CCC(Oc2ccc(C(=O)N3CCCC3)cc2)CC1 (stereo not drawn) | 13 | -15 | 20 | -14 | 0 | -7
OC[C@@H]1CN(Cc2ccccc2)C[C@H](n2cnc3c(NC4CC4)ncnc32)O1 | 7 | 4 | -5 | -2 | 1 | 0
N#C/C(=C/c1ccccc1)C(=O)NCc1ccccc1 | -9 | -3 | 5 | 3 | 1 | 1
CCCCc1ccc(CC(=O)Nc2cc(S(=O)(=O)N3CCOCC3)ccc2O)cc1 | -2 | 2 | -6 | 8 | 5 | 7
COc1ccc(-c2csc3ncn(-c4ccccc4OC)c(=O)c23)cc1OC | 1 | 30* | -25 | -7 | 6 | -5
COc1ccccc1C(=O)COC(=O)c1cc([N+](=O)[O-])ccc1N1CCOCC1 | 10 | 1 | -13 | -7 | 4 | -4
Cc1cc(C)nc(NC2=NCC(=O)N2c2cc(Cl)cc(Cl)c2)n1 | -2 | 0 | 7 | 7 | 1 | -1
Clc1cccc(C2CCN(Cc3nc(COc4ccccc4)no3)C2)c1 (stereo not drawn) | 10 | -5 | -4 | -4 | 6 | -4
CCN=C(NS(=O)(=O)c1ccc(Br)cc1)c1ccc(Cl)cc1 | 2 | 6 | -14 | 5 | 1 | -5
CC(=O)Nc1ccc(S(=O)(=O)N2CCCC2C(=O)Nc2ccc(F)cc2)cc1 (stereo not drawn) | -4 | 7 | 4 | 4 | 1 | -1
CC(C)C(=O)Nc1ccc(-c2nc3ncccc3o2)cc1 | 30* | -7 | 12 | -3 | 1 | -3
CCN(CC)S(=O)(=O)c1ccc(Oc2ccccc2)c(N)c1 | 8 | 2 | 6 | 9 | 4 | -1
Cn1nc(C(C)(C)C)c([N+](=O)[O-])c1C(=O)NC(C)(C)C | 5 | 32* | 1 | 4 | 1 | 1
CCOC(=O)C1=C(N)Oc2c(oc(CO)cc2=O)C1c1ccc(Cl)cc1 (stereo not drawn) | -2 | -1 | 11 | 18* | 1 | 3
Cc1ccc(-c2nc3sc(C(N)=O)c(N)c3c3c2CCCC3)cc1 | 10 | -18 | 99* | -12 | -2 | 0
COc1ccccc1OCC(=O)Nc1cc(C(F)(F)F)ccc1-n1cncn1 | 1 | 1 | -3 | 1 | 5 | -2
Cc1cccc2sc(N(CCCN(C)C)C(=O)c3ccco3)nc12 | 49* | -55 | 73* | -38 | 7 | -14
COc1ccc(OC)c(NC(=O)CSc2nc(C)cs2)c1 | -18 | 45* | 3 | 11 | -2 | 1
COc1ccc(Oc2ncnc3sccc23)cc1 | -7 | 11 | -11 | 18* | 2 | -2
COc1ccc(CN2CCCC(C(=O)c3ccc(SC)cc3)C2)cc1Cn1cccn1 (stereo not drawn) | 18 | -51 | 37* | -26 | 5 | -20
O=C1c2ccccc2C(Nc2ccc(F)c(Cl)c2)N1c1ccccn1 (stereo not drawn) | 3 | -1 | 2 | -5 | 0 | 2
CCOC(=O)/C=C1/SCC(=O)N1CC(=O)Nc1ccc2c(c1)CCC2 | 3 | 8 | -5 | 9 | 2 | 0
N#C/C(=N/Nc1ccc([N+](=O)[O-])cc1)C(=N)N1CCCCC1 | 3 | -11 | 0 | -2 | 0 | 2
OCC1CCCN(c2nc(CN3CCCCC3)nc3scc(-c4ccccc4)c23)C1 (stereo not drawn) | -1 | -17 | 9 | -8 | 2 | -10
